From paper PMC5808564 (ChemMedChem, 2017)
Several values for one entry are separate records, joined by “and”; a condition that tells them apart may be missing. Identical values can stand only once. Like-named read-outs stand apart in the source and are kept apart here.

Columns and labels:
[1] = biological target: recombinant T. brucei hexokinase 1 (rTbHK1) (Trypanosoma brucei, UniProt Q38C42); test: biochemical; assay type: biochemical
[2] = test system: T. brucei bloodstream form (BSF) parasites (cell line 90-13, a 427 strain); test: microbe, parasite or virus in culture; assay type: cell-based, Trypanosoma brucei; conditions: for % T. brucei BSF growth inhibition (10 μM): 10 μM compound; for % T. brucei BSF growth inhibition (10 μM) / inhibition at 10 µM: BLD = below level of detection; for T. brucei BSF potency (LD50 ± SEM): 3-day growth, n ≥ 3; for inhibition at 10 µM: Trypanosoma brucei, A-427, read-out: % T. brucei BSF growth inhibition (10 μM), 10 μM compound
[3] = test system: IMR-90 human cells; test: Human cell line toxicity testing; assay type: cell-based
[4] = biological target: T1, human HK 4 (human glucokinase, hGlk) (Homo sapiens, UniProt P35557); test: Specificity assay against human glucokinase; assay type: biochemical; conditions: for % hGlk inhibition (10 μM): 10 μM compound, BLD = below level of detection; for inhibition at 10 µM: read-out: % hGlk inhibition (10 μM)
T1 sequence (P35557 1-465): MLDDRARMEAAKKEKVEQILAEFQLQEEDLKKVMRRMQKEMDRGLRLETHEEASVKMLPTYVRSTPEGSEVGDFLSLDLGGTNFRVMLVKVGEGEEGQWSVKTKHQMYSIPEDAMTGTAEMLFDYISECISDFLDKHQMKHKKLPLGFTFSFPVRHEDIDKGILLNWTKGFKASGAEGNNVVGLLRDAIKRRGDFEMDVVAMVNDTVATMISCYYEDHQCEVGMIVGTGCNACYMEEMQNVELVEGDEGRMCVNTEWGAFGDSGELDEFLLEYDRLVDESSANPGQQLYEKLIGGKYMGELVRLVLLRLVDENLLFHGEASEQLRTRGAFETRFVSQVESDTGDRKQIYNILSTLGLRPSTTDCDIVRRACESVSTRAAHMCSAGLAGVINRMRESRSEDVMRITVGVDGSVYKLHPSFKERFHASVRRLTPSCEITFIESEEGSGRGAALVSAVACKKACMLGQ
How it was run: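 Uses human hexokinase 4 (glucokinase; GenBank BC001890). Activity is read through a coupled reaction in which glucose-6-phosphate dehydrogenase converts the glucose-6-phosphate formed to 6-phosphogluconate. The coincident NADPH formation is followed at 340 nm.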

[5] = read-out: rTbHK1 potency (IC50 ± SEM), average of n ≥ 3 experiments
[6] = read-out: IMR90 toxicity (EC50), IMR-90 cells, 44-46 h
[7] = Homo sapiens, IMR-90, read-out: IMR90 toxicity (EC50)

Row | Structure (SMILES) | IC50 [1, 5] | % T. brucei BSF growth inhibition (10 μM) [2] | T. brucei BSF potency (LD50 ± SEM) [2] | EC50 [3, 6] | % hGlk inhibition (10 μM) [4] | IC50 [1] | inhibition at 10 µM [2] | EC50 [3, 7] | inhibition at 10 µM [4] | rTbHK1 enzymatic potency (in words) [1] | activity on whole T. brucei BSF parasites (in words) [2]
1 | CC(C)(C)c1ccc(C(=O)Nc2cc(Cl)c(-n3cccc3)cc2C(=O)O)cc1 [Compound 4aa] | 3 ± 0.2 µM | 73.6 ± 1.0% | 6.9 ± 2.1 µM | > 25 µM | 15.8 ± 3.0% |  |  |  |  |  | 
2 | CC(C)(C)c1ccc(C(=O)Nc2cc(Cl)c(-c3ccc[nH]3)cc2C(=O)O)cc1 [Compound 4bb] |  |  |  |  |  | 0.5 ± 0.05 µM | 57 ± 7.1% | > 25 µM | 6.1 ± 0.1% |  | 
3 | Cc1cc(C(=O)O)c(NC(=O)c2ccc(C(C)(C)C)cc2)cc1Cl [Compound 4c, 2-(4-tert-Butylbenzamido)-4-chloro-5-methylbenzoic acid] |  |  |  |  |  | 2.7 ± 0.18 µM | 97.5 ± 0.6% | > 25 µM | 12.5 ± 4.8% |  | 
4 | CC(C)(C)c1ccc(C(=O)Nc2cc(Cl)c(-n3cccn3)cc2C(=O)O)cc1 [Compound 4cc] | 2.8 ± 0.2 µM | 22.5 ± 12.3% | > 10.0 µM | > 25 µM | 8.7 ± 4.4% |  |  |  |  |  | 
5 | CCc1cc(C(=O)O)c(NC(=O)c2ccc(C(C)(C)C)cc2)cc1Cl [Compound 4d, 2-(4-tert-Butylbenzamido)-4-chloro-5-ethylbenzoic acid] |  | BLD |  |  |  | 7.4 ± 0.15 µM |  | > 25 µM | 0.7 ± 1.4% |  | 
6 | CC(C)(C)c1ccc(C(=O)Nc2cc(Cl)c(-n3ccnc3)cc2C(=O)O)cc1 [Compound 4dd] | > 10 µM | 16.4 ± 13.3% |  | > 25 µM | 1.7 ± 3.2% |  |  |  |  |  | 
7 | CC(C)(C)c1ccc(C(=O)Nc2cc(Cl)c(C3CC3)cc2C(=O)O)cc1 [Compound 4e] | 6.7 ± 0.38 µM | 43.4 ± 16.8% |  | > 25 µM | BLD |  |  |  |  |  | 
8 | CC(C)(C)c1ccc(C(=O)Nc2cc(Cl)c(-c3nnn[nH]3)cc2C(=O)O)cc1 [Compound 4ee] |  | BLD |  |  |  | 0.14 ± 0.002 µM |  | > 25 µM | 1.6 ± 0.5% |  | 
9 | Cn1nnc(-c2cc(C(=O)O)c(NC(=O)c3ccc(C(C)(C)C)cc3)cc2Cl)n1 [Compound 4ff] | > 10 µM | BLD |  | > 25 µM | 14.0 ± 4.1% |  |  |  |  | lacked enzymatic potency | failed to inhibit BSF parasite growth
10 | Cc1ccc(-c2cc(C(=O)O)c(NC(=O)c3ccc(C(C)(C)C)cc3)cc2Cl)cc1 [Compound 4g] | 2.78 ± 0.03 µM | 81.4 ± 5.6% | 3.2 ± 1.6 µM | > 25 µM | 15.7 ± 3.0% |  |  |  |  |  | 
11 | Cc1ccccc1-c1cc(C(=O)O)c(NC(=O)c2ccc(C(C)(C)C)cc2)cc1Cl [Compound 4h] |  | 65.2 ± 0.2% |  | > 25 µM | 16.6 ± 2.3% |  |  |  |  |  | 
12 | COc1ccc(-c2cc(C(=O)O)c(NC(=O)c3ccc(C(C)(C)C)cc3)cc2Cl)cc1 [Compound 4i] | 1.72 ± 0.09 µM | 82.5 ± 7.1% | 3.1 ± 0.2 µM | > 25 µM | 22.2 ± 1.6% |  |  |  |  |  | 
13 | COc1cccc(-c2cc(C(=O)O)c(NC(=O)c3ccc(C(C)(C)C)cc3)cc2Cl)c1 [Compound 4j] | 0.88 ± 0.01 µM | 92.2 ± 2.9% | 1.5 µM and 1.5 ± 0.3 µM | > 25 µM | 13.8 ± 1.9% |  |  |  |  |  | 
14 | COc1ccccc1-c1cc(C(=O)O)c(NC(=O)c2ccc(C(C)(C)C)cc2)cc1Cl [Compound 4k] | 4.6 ± 0.32 µM | 90.7 ± 0.9% | 2.0 ± 0.2 µM | > 25 µM | 18.8 ± 2.4% |  |  |  |  |  | 
15 | CN(C)c1ccc(-c2cc(C(=O)O)c(NC(=O)c3ccc(C(C)(C)C)cc3)cc2Cl)cc1 [Compound 4l] | > 10 µM | 58.0 ± 4.0% | 6.0 ± 0.2 µM | > 25 µM | 27.8 ± 1.7% |  |  |  |  |  | 
16 | CN(C)c1cccc(-c2cc(C(=O)O)c(NC(=O)c3ccc(C(C)(C)C)cc3)cc2Cl)c1 [Compound 4m] |  |  |  |  |  | 4 ± 0.32 µM | 82.8 ± 0.2% | > 25 µM | 43.7 ± 4.1% |  | 
17 | CC(C)(C)c1ccc(C(=O)Nc2cc(Cl)c(-c3ccc(F)cc3)cc2C(=O)O)cc1 [Compound 4n] | 2.44 ± 0.08 µM | 76.7 ± 10.4% | 3.1 ± 0.7 µM | > 25 µM | 15.1 ± 2.6% |  |  |  |  |  | 
18 | CC(C)(C)c1ccc(C(=O)Nc2cc(Cl)c(-c3cccc(F)c3)cc2C(=O)O)cc1 [Compound 4o] | 4.6 ± 0.32 µM | 93.7 ± 2.6% | 1.8 ± 0.3 µM | > 25 µM | 16.1 ± 8.7% |  |  |  |  |  | 
19 | CC(C)(C)c1ccc(C(=O)Nc2cc(Cl)c(-c3ccccc3F)cc2C(=O)O)cc1 [Compound 4p] | 2.08 ± 0.07 µM | 92.8 ± 2.0% | 5.2 ± 0.9 µM | > 25 µM | 24.5 ± 2.5% |  |  |  |  |  | 
20 | CC(C)(C)c1ccc(C(=O)Nc2cc(Cl)c(-c3cccc(Cl)c3)cc2C(=O)O)cc1 [Compound 4q] |  |  |  |  |  | 2.7 ± 0.05 µM | 90.7 ± 1.8% | > 25 µM | 30.9 ± 3.5% |  | 
21 | CC(C)(C)c1ccc(C(=O)Nc2cc(Cl)c(-c3ccc(C(=O)O)cc3)cc2C(=O)O)cc1 [Compound 4r] | 3.5 ± 0.33 µM | 51.0 ± 14.3% |  | > 25 µM | 3.5 ± 7.1% |  |  |  |  |  | 
22 | CC(C)(C)c1ccc(C(=O)Nc2cc(Cl)c(-c3ccncc3)cc2C(=O)O)cc1 [Compound 4s] | > 10 µM | 99.7 ± 1.4% | 3.5 ± 0.6 µM | > 25 µM | 15.1 ± 3.2% |  |  |  |  |  | 
23 | CC(C)(C)c1ccc(C(=O)Nc2cc(Cl)c(-c3cccnc3)cc2C(=O)O)cc1 [Compound 4t] |  | 57.7 ± 14.2% |  | > 25 µM | 16.7 ± 1.2% |  |  |  |  |  | 
24 | CC(C)(C)c1ccc(C(=O)Nc2cc(Cl)c(-c3cccs3)cc2C(=O)O)cc1 [Compound 4u] |  |  |  |  |  | 0.47 ± 0.15 µM | 69.1 ± 5.8% | > 25 µM | 12.5 ± 1.3% |  | 
25 | CC(C)(C)c1ccc(C(=O)Nc2cc(Cl)c(-c3ccsc3)cc2C(=O)O)cc1 [Compound 4v] |  |  |  |  |  | 0.33 ± 0.03 µM | 68.5 ± 2.1% | > 25 µM | 24.8 ± 1% |  | 
26 | CC(C)(C)c1ccc(C(=O)Nc2cc(Cl)c(-c3ccco3)cc2C(=O)O)cc1 [Compound 4w] |  |  |  |  |  | 0.42 ± 0.02 µM | 59 ± 8.2% | > 25 µM | 10.4 ± 2.1% |  | 
27 | CC(C)(C)c1ccc(C(=O)Nc2cc(Cl)c(-c3ccoc3)cc2C(=O)O)cc1 [Compound 4x] | 0.51 ± 0.06 µM | 73.7 ± 3.7% | 4.2 ± 0.4 µM | > 25 µM | 3.1 ± 2.8% |  |  |  |  |  | 
